{
  "source": "paper PMC10622895",
  "about": "(Proceedings of the National Academy of Sciences of the …, 2023)",
  "key": {"[1]": {"details": "ref [1]; cited from earlier work"}, "BCM3107 TNBC PDX": {"tested_on": "BCM3107 TNBC PDX", "assay": "Patient-derived xenograft in NSG mice", "format": "in vivo, mouse", "details": "5D4 40 mg/kg i.p. twice weekly; talazoparib 0.5 mg/kg daily × 5 per week"}, "BCM2665 PDX": {"tested_on": "BCM2665 PDX", "assay": "IHC of cleaved PARP1 in PDX tumors", "format": "in vivo, mouse", "in_short": "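Tumors were taken the day after the last dose for cleaved PARP1 IHC. Percent positive cells was scored on twelve 10× images from three xenografts per group.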"}, "[2]": {"tested_on": "mouse intestinal epithelium", "assay": "IHC of cleaved PARP1 and Ki67 in mouse intestine", "format": "in vivo", "details": "mice of the BCM2665 experiment", "in_short": "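NSG mice carried BCM2665 breast cancer PDX. Mice were euthanized the day after the last dose. Intestine was IHC-stained for cleaved PARP1 (10× objective), with percent positive cells determined by image analysis. Ki67 IHC was done on intestinal epithelium (20× objective).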"}},
  "data": [
    {"smiles": "O=C(O)CN(CC(=O)O)Cc1cc2c(cc1O)Oc1cc(O)c(CN(CC(=O)O)CC(=O)O)cc1C21OC(=O)c2ccccc21", "note": "[calcein]", "values": [
      {"measurement": "membrane permeability", "setting": "[1]", "result": "lacks membrane permeability"}
    ]},
    {"smiles": "CNCc1ccc(-c2[nH]c3cc(F)cc4c3c2CCNC4=O)cc1", "note": "[rucaparib]", "values": [
      {"measurement": "viability of nontransformed hepatocytes", "setting": "AML12 mouse hepatocytes", "result": "did not elicit any effect"}
    ]},
    {"smiles": "Cn1ncnc1[C@H]1c2n[nH]c(=O)c3cc(F)cc(c23)N[C@@H]1c1ccc(F)cc1", "note": "[talazoparib]", "values": [
      {"measurement": "tumor response, single agent", "setting": "BCM3107 TNBC PDX", "result": "resistant"},
      {"measurement": "apoptosis in PDX (PARP-1 cleavage, IHC)", "setting": "BCM2665 PDX", "result": "only had mild proapoptotic effect"},
      {"measurement": "apoptosis and Ki67 staining in mouse intestinal epithelium", "setting": "[2]", "result": "neither induced apoptosis nor affected Ki67 staining"}
    ]}
  ]
}
